Measured values as given in ChEMBL document CHEMBL1125136, “Quinolone antibacterial agents substituted at the 7-position with spiroamines. Synthesis and structure-activity relationships” (1990).
In brackets after ≈: the same amount, converted by molar mass.

Test system: Streptococcus pneumoniae
Test: In vivo protective dose was determined against Streptococcus pneumoniae SV-1 after peroral administration
Settings: po, read-out: PD50
Work on `CCN1CCC2(CCN(c3c(F)cc4c(=O)c(C(=O)O)cn(CC)c4c3F)C2)C1` (stereo unspecified) yielded an ED50 of 68 mg/kg.

Test system: Klebsiella pneumoniae
Test: Evaluated for minimum inhibitory concentration against gram-negative bacteria Klebsiella pneumoniae MGH-2
Type: functional
Settings: not given
Summary of the method: (§1)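 Broth microdilution MIC by standard technique. Values come from duplicate experiments and are stated as accurate to ±50%.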
`CCNCC1CCN(c2c(F)cc3c(=O)c(C(=O)O)cn(C4CC4)c3c2F)C1` (stereo unspecified) [PD-117558] showed an MIC of 0.1 µg/mL (≈ 0.255 µM).
`CCn1cc(C(=O)O)c(=O)c2cc(F)c(N3CCC4(CCN(C)C4)C3)cc21` (stereo unspecified) gave an MIC of 0.8 µg/mL (≈ 2.14 µM).
For `CCN1CCC2(CCN(c3c(F)cc4c(=O)c(C(=O)O)cn(CC)c4c3F)C2)C1` (stereo unspecified), the MIC was 0.2 µg/mL (≈ 0.493 µM).

Test system: Streptococcus pyogenes
Test: In vivo protective dose was determined against Streptococcus pyogenes after peroral administration
Settings: po, read-out: PD50
With `CCN1CCC2(CCN(c3c(F)cc4c(=O)c(C(=O)O)cn(CC)c4c3F)C2)C1` (stereo unspecified) the ED50 was 70 mg/kg.

Test system: Pseudomonas aeruginosa
Test: Evaluated for minimum inhibitory concentration against gram-negative bacteria Pseudomonas aeruginosa UI-18
Type: functional
Settings: not given
Summary of the method: as §1
`CCNCC1CCN(c2c(F)cc3c(=O)c(C(=O)O)cn(C4CC4)c3c2F)C1` (stereo unspecified) [PD-117558] showed an MIC of 0.4 µg/mL (≈ 1.02 µM).
`CCn1cc(C(=O)O)c(=O)c2cc(F)c(N3CCC4(CCN(C)C4)C3)cc21` (stereo unspecified) gave an MIC of 3.1 µg/mL (≈ 8.3 µM).
Work on `CCN1CCC2(CCN(c3c(F)cc4c(=O)c(C(=O)O)cn(CC)c4c3F)C2)C1` (stereo unspecified) yielded an MIC of 3.1 µg/mL (≈ 7.65 µM).

Test system: Escherichia coli
Test: In vivo protective dose for mouse protection assay in Escherichia coli Vogel after peroral administration
Type: functional
Settings: po, read-out: PD50
Summary of the method: (§2)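 Female Charles River CD-1 mice were given an acute, lethal, systemic infection. A single dose of compound was given at the time of challenge, by the route stated in the line, with 16 animals per dose level. The read-out is the median protective dose (PD50, mg/kg). Per the footnote, values come from 16 animals per test, with a mean variation of ±34%.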
With `CCN1CCC2(CCN(c3c(F)cc4c(=O)c(C(=O)O)cn(CC)c4c3F)C2)C1` (stereo unspecified) the ED50 was 13 mg/kg.

Test system: Streptococcus pyogenes
Test: Evaluated for minimum inhibitory concentration against gram-positive bacteria Streptococcus pyogenes C203
Settings: not given
`CCNCC1CCN(c2c(F)cc3c(=O)c(C(=O)O)cn(C4CC4)c3c2F)C1` (stereo unspecified) [PD-117558] gave an MIC of 0.025 µg/mL (≈ 0.0639 µM).
Compound `CCn1cc(C(=O)O)c(=O)c2cc(F)c(N3CCC4(CCN(C)C4)C3)cc21` (stereo unspecified) has an MIC of 0.4 µg/mL (≈ 1.07 µM).
Work on `CCN1CCC2(CCN(c3c(F)cc4c(=O)c(C(=O)O)cn(CC)c4c3F)C2)C1` (stereo unspecified) yielded an MIC of 0.4 µg/mL (≈ 0.987 µM).

Test system: Streptococcus pneumoniae
Test: In vivo protective dose was determined against Streptococcus pneumoniae SV-1 after subcutaneous administration
Settings: sc, read-out: PD50
In the case of `CCN1CCC2(CCN(c3c(F)cc4c(=O)c(C(=O)O)cn(CC)c4c3F)C2)C1` (stereo unspecified), the ED50 was 43 mg/kg.

Test system: Pseudomonas
Test: Evaluated for minimum inhibitory concentration against gram-negative bacteria Pseudomonas rettgeri H1771
Type: functional
Settings: not given
Summary of the method: as §1
Work on `CCNCC1CCN(c2c(F)cc3c(=O)c(C(=O)O)cn(C4CC4)c3c2F)C1` (stereo unspecified) [PD-117558] yielded an MIC of 0.2 µg/mL (≈ 0.511 µM).
`CCn1cc(C(=O)O)c(=O)c2cc(F)c(N3CCC4(CCN(C)C4)C3)cc21` (stereo unspecified) gave an MIC of 3.1 µg/mL (≈ 8.3 µM).
`CCN1CCC2(CCN(c3c(F)cc4c(=O)c(C(=O)O)cn(CC)c4c3F)C2)C1` (stereo unspecified) gave an MIC of 1.6 µg/mL (≈ 3.95 µM).

Test system: Streptococcus pyogenes
Test: In vivo protective dose was determined against Streptococcus pyogenes after subcutaneous administration
Settings: sc, read-out: PD50
For `CCN1CCC2(CCN(c3c(F)cc4c(=O)c(C(=O)O)cn(CC)c4c3F)C2)C1` (stereo unspecified), the ED50 was 38 mg/kg.

Test system: Staphylococcus aureus
Test: Evaluated for minimum inhibitory concentration against […] bacteria Staphylococcus aureus H228
Type: functional
Settings: not given
Summary of the method: as §1
For `CCNCC1CCN(c2c(F)cc3c(=O)c(C(=O)O)cn(C4CC4)c3c2F)C1` (stereo unspecified) [PD-117558], the MIC was 0.025 µg/mL (≈ 0.0639 µM).
`CCn1cc(C(=O)O)c(=O)c2cc(F)c(N3CCC4(CCN(C)C4)C3)cc21` (stereo unspecified) gave an MIC of 0.8 µg/mL (≈ 2.14 µM).
Work on `CCN1CCC2(CCN(c3c(F)cc4c(=O)c(C(=O)O)cn(CC)c4c3F)C2)C1` (stereo unspecified) yielded an MIC of 0.2 µg/mL (≈ 0.493 µM).

Test system: Enterobacter cloacae
Test: Evaluated for minimum inhibitory concentration against gram-negative bacteria Enterobacter cloacae HA 2646
Type: functional
Settings: not given
`CCNCC1CCN(c2c(F)cc3c(=O)c(C(=O)O)cn(C4CC4)c3c2F)C1` (stereo unspecified) [PD-117558] gave an MIC of 0.1 µg/mL (≈ 0.255 µM).
In the case of `CCn1cc(C(=O)O)c(=O)c2cc(F)c(N3CCC4(CCN(C)C4)C3)cc21` (stereo unspecified), the MIC was 0.2 µg/mL (≈ 0.536 µM).
Work on `CCN1CCC2(CCN(c3c(F)cc4c(=O)c(C(=O)O)cn(CC)c4c3F)C2)C1` (stereo unspecified) yielded an MIC of 0.4 µg/mL (≈ 0.987 µM).

Test system: Escherichia coli
Test: Evaluated for minimum inhibitory concentration against gram-negative bacteria Escherichia coli Vogel
Type: functional
Settings: not given
Summary of the method: as §1
Work on `CCNCC1CCN(c2c(F)cc3c(=O)c(C(=O)O)cn(C4CC4)c3c2F)C1` (stereo unspecified) [PD-117558] yielded an MIC of 0.05 µg/mL (≈ 0.128 µM).
In the case of `CCn1cc(C(=O)O)c(=O)c2cc(F)c(N3CCC4(CCN(C)C4)C3)cc21` (stereo unspecified), the MIC was 0.2 µg/mL (≈ 0.536 µM).
Compound `CCN1CCC2(CCN(c3c(F)cc4c(=O)c(C(=O)O)cn(CC)c4c3F)C2)C1` (stereo unspecified) has an MIC of 0.2 µg/mL (≈ 0.493 µM).

Test system: not listed separately
Test: Evaluated for minimum inhibitory concentration against […] bacteria […] SV-1
Type: functional
Settings: not given
Summary of the method: as §1
`CCNCC1CCN(c2c(F)cc3c(=O)c(C(=O)O)cn(C4CC4)c3c2F)C1` (stereo unspecified) [PD-117558] gave an MIC of 0.025 µg/mL (≈ 0.0639 µM).
`CCn1cc(C(=O)O)c(=O)c2cc(F)c(N3CCC4(CCN(C)C4)C3)cc21` (stereo unspecified) gave an MIC of 0.4 µg/mL (≈ 1.07 µM).
For `CCN1CCC2(CCN(c3c(F)cc4c(=O)c(C(=O)O)cn(CC)c4c3F)C2)C1` (stereo unspecified), the MIC was 0.8 µg/mL (≈ 1.97 µM).

Test system: Staphylococcus aureus
Test: Evaluated for minimum inhibitory concentration against […] bacteria Staphylococcus aureus UC-76
Type: functional
Settings: not given
Summary of the method: as §1
For `CCNCC1CCN(c2c(F)cc3c(=O)c(C(=O)O)cn(C4CC4)c3c2F)C1` (stereo unspecified) [PD-117558], the MIC was 0.006 µg/mL (≈ 0.0153 µM).
`CCn1cc(C(=O)O)c(=O)c2cc(F)c(N3CCC4(CCN(C)C4)C3)cc21` (stereo unspecified) showed an MIC of 0.1 µg/mL (≈ 0.268 µM).
For `CCN1CCC2(CCN(c3c(F)cc4c(=O)c(C(=O)O)cn(CC)c4c3F)C2)C1` (stereo unspecified), the MIC was 0.1 µg/mL (≈ 0.247 µM).

Test system: Pseudomonas aeruginosa
Test: In vivo protective dose was determined against Pseudomonas aeruginosa UI-18. after subcutaneous administration
Type: functional
Settings: sc, read-out: PD50
Summary of the method: as §2
Work on `CCN1CCC2(CCN(c3c(F)cc4c(=O)c(C(=O)O)cn(CC)c4c3F)C2)C1` (stereo unspecified) yielded an ED50 of 180 mg/kg.

Test system: Pseudomonas aeruginosa
Test: In vivo protective dose was determined against Pseudomonas aeruginosa UI-18. after peroral administration
Type: functional
Settings: po, read-out: PD50
Summary of the method: as §2
In the case of `CCN1CCC2(CCN(c3c(F)cc4c(=O)c(C(=O)O)cn(CC)c4c3F)C2)C1` (stereo unspecified), the ED50 was greater than 100 mg/kg.

Test system: Enterococcus faecalis
Test: Evaluated for minimum inhibitory concentration against gram-positive bacteria Staphylococcus faecalis MGH-2
Settings: not given
Work on `CCNCC1CCN(c2c(F)cc3c(=O)c(C(=O)O)cn(C4CC4)c3c2F)C1` (stereo unspecified) [PD-117558] yielded an MIC of 0.025 µg/mL (≈ 0.0639 µM).
For `CCn1cc(C(=O)O)c(=O)c2cc(F)c(N3CCC4(CCN(C)C4)C3)cc21` (stereo unspecified), the MIC was 0.4 µg/mL (≈ 1.07 µM).
Work on `CCN1CCC2(CCN(c3c(F)cc4c(=O)c(C(=O)O)cn(CC)c4c3F)C2)C1` (stereo unspecified) yielded an MIC of 0.2 µg/mL (≈ 0.493 µM).

Test system: Escherichia coli
Test: In vivo protective dose was determined in mouse protection assay in Escherichia coli Vogel after subcutaneous administration
Type: functional
Settings: sc, read-out: PD50
Summary of the method: as §2
Work on `CCN1CCC2(CCN(c3c(F)cc4c(=O)c(C(=O)O)cn(CC)c4c3F)C2)C1` (stereo unspecified) yielded an ED50 of 6 mg/kg.

Test system: Escherichia coli
Test: Evaluated for minimum concentration needed to produce linear DNA at an intensity relative to oxolinic acid at 10 mg/mL. by gyrase mediated cleavage of DNA in Escherichia coli 560.
Type: functional
Settings: read-out: MIC
With `CCNCC1CCN(c2c(F)cc3c(=O)c(C(=O)O)cn(C4CC4)c3c2F)C1` (stereo unspecified) [PD-117558] the minimum concentration for gyrase-mediated DNA cleavage was 0.25 µg/mL.
For `CCn1cc(C(=O)O)c(=O)c2cc(F)c(N3CCC4(CCN(C)C4)C3)cc21` (stereo unspecified), the minimum concentration for gyrase-mediated DNA cleavage was 5 µg/mL.
Compound `CCN1CCC2(CCN(c3c(F)cc4c(=O)c(C(=O)O)cn(CC)c4c3F)C2)C1` (stereo unspecified) has a minimum concentration for gyrase-mediated DNA cleavage of 5 µg/mL.
